Bioassay records deposited in PubChem BioAssay by several laboratories.
UBC13 inh – blocks human UBC13 polyubiquitin chain formation; P61088; 330,000 tested, 0.47% active; inhibition, % at 20 µM; TR-FRET; AID 485273; in the data active = inhibition above about 45%, passing the limit was not always enough
Target sequence (P61088 whole entry, looked up): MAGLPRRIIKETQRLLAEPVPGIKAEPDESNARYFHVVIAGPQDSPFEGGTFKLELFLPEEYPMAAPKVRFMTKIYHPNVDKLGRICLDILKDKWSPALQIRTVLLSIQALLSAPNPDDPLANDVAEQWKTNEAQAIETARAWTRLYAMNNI
RBBP9 inh – blocks human serine hydrolase RBBP9; inhibition, % at 7.94 µM; recombinant RBBP9, FP-Rh probe fluorescence polarization; O75884; 220,000 tested, 0.2% active;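 active = inhibition above the campaign mean of all tested compounds plus 3 SD, cut at about 14% in these data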
Target sequence (O75884 whole entry, looked up): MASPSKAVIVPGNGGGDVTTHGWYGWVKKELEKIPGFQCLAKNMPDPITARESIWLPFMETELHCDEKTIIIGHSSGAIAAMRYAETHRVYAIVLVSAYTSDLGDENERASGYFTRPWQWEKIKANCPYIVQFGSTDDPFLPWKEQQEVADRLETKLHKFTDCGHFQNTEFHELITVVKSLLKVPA
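Test system: recombinant human RBBP9; Timing: 30 min then 45 min, 25 °C; Detection: fluorescence polarization; Control set: RBBP9 with DMSO as uninhibited control, no-protein wells as full inhibition; Compound dosing: one concentration, 7.94 µM nominal, 0.794% DMSO; Probe or stimulus: FP-Rh activity-based probe, 375 nM before mixing.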
ALR H2O2 inh – blocks human ALR sulfhydryl oxidase activity. P55789. purified ALR, DTT oxidation, H2O2 HRP-luminol luminescence. inhibition, % (test concentration not listed). 290,000 tested, 3.8% active. AID 485317;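 active = mean replicate inhibition above about 79%, with every replicate also reaching it, limit read from the data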
UBC9 SUMO inh – inhibitors of human SUMOylation (UBC9); inhibition, % at 35 µM; P63279; HTRF SUMOylation assay, SAE1/SAE2 + UBC9, in vitro; 290,000 tested, 0.36% active; in the data active = inhibition above about 50%, passing the limit was not always enough
Target sequence (P63279 whole entry, looked up): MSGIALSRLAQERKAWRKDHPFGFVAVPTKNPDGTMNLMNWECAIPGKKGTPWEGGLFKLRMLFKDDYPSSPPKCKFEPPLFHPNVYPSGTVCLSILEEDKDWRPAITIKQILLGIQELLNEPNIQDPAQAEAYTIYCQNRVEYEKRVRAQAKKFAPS
PREPL inh – inhibits the human prolyl oligopeptidase-like enzyme; Q4J6C6; recombinant PREPL, fluorescence polarization activity-based probe; inhibition, % at 5.96 µM; 320,000 tested, 0.68% active; AID 2751; in the data active = inhibition above about 43%
Rin1 Abl inh – blocks binding of human Rin1 to Abl; TR-FRET Rin1/Abl binding, biochemical; inhibition, % at 7.35 µM; 360,000 tested, 0.4% active; P00519+Q13671; in the data active = inhibition above about 5%, passing the limit was not always enough
Numbers stand for hits; . = inactive; ? = inconclusive; / = no result given. Shown are actives, neighbours in structure and some others; about 4.3% of the full set was active somewhere.

SMILES | UBC13 inh | RBBP9 inh | ALR H2O2 inh | UBC9 SUMO inh | PREPL inh | Rin1 Abl inh
Cc1cc(Nc2nc(Cl)c(Cl)cc2Cl)n(-c2ccccc2)n1 | . | . | . | . | . | .
O=C(c1ccco1)n1nc(-c2ccccc2)nc1NCc1ccco1 | . | . | 78 | . | . | .
O=C(N=C1SC2CS(=O)(=O)CC2N1c1ccc(Cl)cc1)C1CCCO1 (centres undefined) | . | / | . | . | . | .
Cc1nc(N)sc1C(=O)N/N=C/c1ccccc1[N+](=O)[O-] | 95 | . | . | . | . | .
Cc1cc(Nc2ccccc2)n(-c2ccccc2)n1 | . | . | 98 | . | . | .
O=C1CNC(=S)N1c1nc2ccccc2s1 | . | . | 95 | . | . | .
CC1CCN(c2ccc3nnc(CCC(=O)N4CCN(c5ccccc5F)CC4)n3n2)CC1 | . | / | . | . | . | .
COCc1cc(C)nc(N2CCN(Cc3ccccc3)CC2)c1C#N | . | . | . | . | . | .
COC(=O)c1c(C(=O)OC)c(-c2ccc(F)cc2)n2c1CSC2 | . | / | 99 | . | . | .
Cc1ccc(-n2c(SCC(=O)Nc3ccc4c5c(cccc35)CC4)nc(O)c(C)c2=O)cc1 | . | . | 99 | . | . | .
COc1ccc(NC(=O)CSc2nc(NS(=O)(=O)c3ccccc3)cc(=O)[nH]2)cc1 | . | . | 100 | . | . | .
O=C(CSc1c[nH]c2ccccc12)NC1CCCC1 | . | / | . | . | . | .
CCOc1cc(Cl)c(S(=O)(=O)NCCCn2ccnc2)cc1Cl | . | / | . | . | . | .
N#Cc1c(-c2ccccc2)nc(SCc2nc(N)nc(N3CCCCC3)n2)[nH]c1=O | . | . | 97.3 | . | . | .
COc1ccc(NC(=O)C2CCCN(S(=O)(=O)c3cccnc3)C2)c(OC)c1 (centres undefined) | . | . | / | . | . | .
O=C(O)CCN1C(=O)/C(=C\c2ccc(-c3nc4ccccc4s3)o2)SC1=S | . | . | 98 | . | . | .
COCCCNC(=O)/C(C#N)=C/c1c(N2CCN(c3cccc(Cl)c3)CC2)nc2c(C)cccn2c1=O | . | / | . | . | . | .
CC(C)COc1ccc(N)cc1OCC(C)C | . | . | 98.7 | . | . | .
COc1ccccc1CNC(=O)C(=O)Nc1ccc(C(=O)N2CCC(C)CC2)cc1 | . | / | . | . | . | .
Cc1nc(N=Nc2ccc(O)cc2)n[nH]1 | . | . | 94 | . | . | .
CCc1ccc(NC(=O)N(CCCN2CCOCC2)Cc2cccs2)cc1 | . | . | . | . | . | .
Nc1ccc(NC(=O)Nc2ccc(N)cc2)cc1 | / | . | 99 | . | / | .
COC(=O)c1cc(NCc2c(F)cccc2Cl)ccc1N1CCOCC1 | . | . | 99 | . | . | .
CC(C)N(C(=O)CSc1ccc(S(=O)(=O)N2CCCCC2)cn1)C(C)C | . | / | . | / | . | .
COC(=O)c1c(NC(=O)c2ccc(N(C)S(=O)(=O)c3ccc(C)cc3)cc2)sc2c1CCCC2 | . | . | . | . | . | .
SMILES | UBC13 inh | RBBP9 inh | ALR H2O2 inh | UBC9 SUMO inh | PREPL inh | Rin1 Abl inh
CCN(CC)CCN1CCn2c3c(c4cc(C)ccc42)CCCC31 (centres undefined) | . | . | 99 | . | 52 | .
CCC1CCCCN1CCCNC(=O)Cn1cnc2sc(C)c(S(=O)(=O)N3CC(C)CC(C)C3)c2c1=O (centres undefined) | . | / | . | . | . | .
Cn1nc([N+](=O)[O-])c(C(C#N)c2nc3ccccc3n2C)c(Cl)c1=O (centres undefined) | . | . | 100 | . | . | .
CC(C)NC(=O)c1nn2c(C(F)(F)F)cc(-c3ccco3)nc2c1Cl | . | . | 85.9 | . | . | .
COc1ccc(NS(=O)(=O)c2cccc(C(=O)NNC(=O)c3ccc(=O)[nH]c3)c2)cc1 | . | / | . | / | . | .
O=C(CCS(=O)(=O)c1ccccc1)N1CCN(c2ccccc2)CC1 | . | / | 99 | . | . | .
O=Cc1c(N2CCN(c3ccccc3)CC2)nc2ccccn2c1=O | . | . | 99 | . | . | .
COc1ccc(C(=O)NC(=S)NNC(=O)c2ccncc2)cc1Br | . | / | 99 | / | . | .
Cc1cc2c(=O)oc(-c3ccc(Br)cc3)nc2s1 | . | . | . | . | . | .
CC1(C)C(C=C(Cl)Cl)C1C(=O)Nc1ccc(S(=O)(=O)Nc2ncccn2)cc1 (centres undefined) | . | / | / | . | . | .
CC1CCN(c2ccc(NC(=O)c3ccc(Br)o3)cc2)CC1 | . | / | . | . | . | .
O=C(Cc1c(F)cccc1Cl)OCN1C(=O)c2ccccc2C1=O | . | / | . | . | . | .
COc1ccc(S(=O)(=O)n2nc(OC(C)=O)cc2N)cc1 | . | . | 97.6 | . | . | .
CCOC(=O)C1(C)C=C(Nc2ccc(OC)cc2)C(=O)N1c1ccc(OC)cc1 (centres undefined) | . | . | . | . | . | .
CCCCn1c(NCc2ccc3c(c2)OCO3)nc2ccccc21 | . | . | 92 | . | . | .
Cc1cccc(-n2c(-c3ccc(Br)o3)n[nH]c2=S)c1 | . | / | . | / | . | .
COc1ccccc1OCC(=O)Nc1cc(NC(=O)COc2ccccc2OC)cc(C(=O)O)c1 | . | / | 98 | . | . | .
Cc1ccc(N2C(=O)CCC2=O)c(C)c1 | . | / | . | / | . | .
COCc1[nH][nH]c(=O)c1C=Nc1ccc(C(F)(F)F)cc1 | . | . | . | . | . | .
Cn1cc(CCC(=O)N2CCCC(Nc3ccc(F)cc3)C2)cn1 (centres undefined) | . | / | ? | . | . | .
CCCc1cc(=O)[nH]c(SCc2cccnc2)n1 | . | . | 97 | . | . | .
COc1ccc(N2CCN(C(=O)c3cc(S(=O)(=O)N4CCCCCC4)ccc3OC)CC2)cc1 | . | / | / | / | / | .
NC(=S)N=Nc1c(O)n(CC(=O)Nc2ccccc2)c2ccccc12 | . | / | . | . | . | .
Cc1nnc(NCc2ccccc2)c2ccccc12 | . | / | / | . | . | .
O=C(NCCN1CCOCC1)/C(=C\c1ccc(F)cc1)NC(=O)c1ccccc1 | . | / | . | / | . | .
SMILES | UBC13 inh | RBBP9 inh | ALR H2O2 inh | UBC9 SUMO inh | PREPL inh | Rin1 Abl inh
CC(=O)Nc1ccc(-c2cn3ccsc3n2)cc1 | . | . | . | . | . | .
COc1ccc2c3c(ccc2c1)C(=O)/C(=C/O)CC3 | / | / | / | / | / | .
O=C(N=C1SC2CS(=O)(=O)CC2N1CCc1ccccc1)C1CC1 (centres undefined) | . | / | . | . | . | .
CC(C)c1ccc(NC2CCCN(C(=O)CCCn3cncn3)C2)cc1 (centres undefined) | . | / | 96.2 | . | . | .
Nc1ccc2nc(CCCCCCc3nc4ccc(N)cc4[nH]3)[nH]c2c1 | . | . | . | . | . | .
O=C(CC1Oc2ccccc2NC1=O)NCCc1ccccc1 (centres undefined) | . | . | 86 | . | . | .
Cc1nnc(Sc2nc3ccccc3o2)c2ccccc12 | . | . | 97 | . | . | .
Cc1noc(C)c1C(=O)Nc1ccc(N(C)C)cc1 | . | / | 99.1 | . | . | .
CS(=O)(=O)N(CC(=O)NCc1ccccn1)Cc1ccc(Cl)cc1 | . | . | 99 | . | . | .
